# Measurements reported in ChEMBL document CHEMBL1157617, “A new class of naphthalimide-based antitumor agents that inhibit topoisomerase II and induce lysosomal membrane permeabilization and apoptosis” (J Med Chem, 2010).
# Activity calls are given as the source filed them. The calls are words filed in the database; no cut-off is given here.
# Legend:
# [1] = test system: HeLa; test: Induction of lysosomal membrane permeabilization in human HeLa cells assessed as acridine orange red fluorescence at 8 uM after 24 hrs by flow cytometry; assay type: functional
# Summary of the method: (§1)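 Each compound was tested at three concentrations on HeLa cells for 24 h. Adherent and floating cells were pooled and stained with 20 μg/mL acridine orange for 2 min at room temperature. Lysosomal rupture was scored by flow cytometry as percentage of cells with AO red fluorescence.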
# [2] = test system: HeLa; test: Cytotoxicity against human HeLa cells after 24 hrs by MTT assay
# [3] = test system: Nucleic Acid; test: Induction of conformational changes in Escherichia coli pBR322 DNA assessed as DNA relaxation at 100 uM after 2 hrs by gel electrophoresis; assay type: nucleic-acid assay
# Summary of the method: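 pBR322 plasmid (200 ng) was incubated with compound at 100 μM in Tris-HCl pH 7.4 for 2 h at 37 °C. Samples ran on 1% agarose and were stained with ethidium bromide; supercoiled versus relaxed forms were judged from gel migration.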
# [4] = test system: HeLa; test: Induction of lysosomal membrane permeabilization in human HeLa cells assessed as acridine orange red fluorescence at 11 uM after 24 hrs by flow cytometry; assay type: functional; summary of the method: as §1
# [5] = test system: HeLa; test: Induction of lysosomal membrane permeabilization in human HeLa cells assessed as acridine orange red fluorescence at 5 uM after 24 hrs by flow cytometry; assay type: functional; summary of the method: as §1
# [6] = test system: HL-60; test: Cytotoxicity against human HL60 cells after 72 hrs by MTT assay; assay type: functional, cell-based; conditions: HL-60, 24 h, in the assay text read “after 24 hrs” for “after 72 hrs”
# Summary of the method: (§2)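 MTT viability assay on HeLa, HL-60, MCF-7, MKN45 and LS174 cells. MTT (500 μg/mL) was added for 4 h at 37 °C and formazan dissolved in DMSO; A570 was read. IC50 came from linear regression; experiments were done in triplicate.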
# [7] = test system: MKN-45; test: Cytotoxicity against human MKN45 cells after 24 hrs by MTT assay; conditions: MKN-45, 24 h
# [8] = test system: MCF7; test: Cytotoxicity against human MCF7 cells after 24 hrs by MTT assay; conditions: MCF7, 24 h
# [9] = test system: HeLa; test: Induction of apoptosis in human HeLa cells assessed as viable cells at IC50 concentration after 24 hrs using annexin V/propidium iodide staining by flow cytometry; assay type: functional
# Summary of the method: (§3)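 HeLa cells, seeded at 1 × 10^6 per well, were treated for 24 h at a fixed concentration set per compound. Cells were washed in cold PBS and resuspended in binding buffer. Staining was annexin V-FITC at 4 °C in the dark for 15 min, then PI for 5 min. Quadrants were read by flow cytometry: live, early apoptotic, late apoptotic, damaged. Run three times.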
# [10] = test system: Calf thymus DNA; test: Binding affinity to calf thymus DNA assessed as circular dichroism by CD spectroscopy; assay type: nucleic-acid assay; conditions: Bos taurus
# Summary of the method: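 CT DNA (100 μM) with drug (20 μM) in 20 mM Tris-HCl pH 7.4. DNA concentration set by UV absorbance, A260/A280 above 1.8. CD spectrum recorded 200-400 nm in a 1 cm cell after shaking, thermal equilibration and buffer subtraction. Analysed over 230-300 nm.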
# [11] = test system: HeLa; test: Induction of cytochrome c release into cytosol in human HeLa cells at IC50 concentration after 24 hrs by FITC/Hoechst soluble immunocytochemical staining; assay type: functional, cell-based
# Summary of the method: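 HeLa cells were treated 24 h at compound-specific concentrations, then fixed in 10% formaldehyde, permeabilized in 90% methanol and blocked with milk. Staining was rabbit anti-cytochrome c (1:500) then FITC goat anti-rabbit IgG (1:100), 1 h each at room temperature, with 2 μg/mL Hoechst 33258 as counterstain. Cytosolic green signal was imaged by confocal microscopy.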
# [12] = test system: HeLa; test: Induction of apoptosis in human HeLa cells assessed as late apoptotic cells at IC50 concentration after 24 hrs using annexin V/propidium iodide staining by flow cytometry; assay type: functional; summary of the method: as §3
# [13] = Cytotoxicity against human LS 174T cells after 24 hrs by MTT assay; conditions: LS174T
# [14] = test system: HeLa; test: Induction of apoptosis in human HeLa cells assessed as damaged cells at IC50 concentration after 24 hrs using annexin V/propidium iodide staining by flow cytometry; assay type: functional; summary of the method: as §3
# [15] = biological target: DNA topoisomerase 2-alpha (Homo sapiens) (UniProt P11388); test: Inhibition of DNA topoisomerase 2-mediated kDNA decatenation at 100 uM
# Summary of the method: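 Cell-free topo II decatenation: 0.2 μg kDNA was incubated with HeLa-cell topo II extract and compound at 100 μM. The cleavage buffer contained 50 mM Tris-HCl pH 8.0, 120 mM KCl, 10 mM MgCl2, 1 mM ATP and 0.5 mM DTT. Reactions ran 15 min at 37 °C and were stopped with SDS. Products were resolved on 1% agarose and stained with ethidium bromide.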
# [16] = test system: MCF7; test: Cytotoxicity against human MCF7 cells after 72 hrs by MTT assay; assay type: functional, cell-based; conditions: MCF7, 24 h, in the assay text read “after 24 hrs” for “after 72 hrs”; summary of the method: as §2
# [17] = test system: HeLa; test: Induction of lysosomal membrane permeabilization in human HeLa cells assessed as acridine orange red fluorescence at 7 uM after 24 hrs by flow cytometry; assay type: functional; summary of the method: as §1
# [18] = test system: HeLa; test: Induction of lysosomal membrane permeabilization in human HeLa cells assessed as acridine orange red fluorescence at 4 uM after 24 hrs by flow cytometry; assay type: functional; summary of the method: as §1
# [19] = test system: HeLa; test: Induction of lysosomal membrane permeabilization in human HeLa cells assessed as acridine orange red fluorescence at 10 uM after 24 hrs by flow cytometry; assay type: functional; summary of the method: as §1
# [20] = test system: HeLa; test: Induction of apoptosis in human HeLa cells assessed as early apoptotic cells at IC50 concentration after 24 hrs using annexin V/propidium iodide staining by flow cytometry; assay type: functional; summary of the method: as §3
# [21] = test system: HeLa; test: Induction of lysosomal membrane permeabilization in human HeLa cells assessed as acridine orange red fluorescence at 6 uM after 24 hrs by flow cytometry; assay type: functional; summary of the method: as §1
# [22] = test system: HeLa; test: Induction of lysosomal membrane permeabilization in human HeLa cells assessed as acridine orange red fluorescence at 2 uM after 24 hrs by flow cytometry; assay type: functional; summary of the method: as §1
# [23] = test system: HeLa; test: Induction of lysosomal membrane permeabilization in human HeLa cells assessed as acridine orange red fluorescence at 17 uM after 24 hrs by flow cytometry; assay type: functional; summary of the method: as §1
# [24] = test system: HeLa; test: Induction of lysosomal membrane permeabilization in human HeLa cells assessed as acridine orange red fluorescence at 14 uM after 24 hrs by flow cytometry; assay type: functional; summary of the method: as §1
# [25] = test system: HeLa; test: Induction of lysosomal membrane permeabilization in human HeLa cells assessed as acridine orange red fluorescence at 20 uM after 24 hrs by flow cytometry; assay type: functional; summary of the method: as §1
# [26] = test system: Calf thymus DNA; test: Binding affinity to calf thymus DNA by fluorescent spectra analysis; assay type: nucleic-acid assay; conditions: Bos taurus
# Summary of the method: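 Compounds at 10, 20, 30 and 50 μM in 20 mM Tris-HCl pH 7.4, with or without 100 μM CT DNA (no-DNA samples as control). Incubated 1 day in the dark at 25 °C. Fluorescence wavelength and intensity read at 25 °C. Scatchard binding constant calculated.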
# [27] = test system: HeLa; test: Induction of lysosomal membrane permeabilization in human HeLa cells assessed as acridine orange red fluorescence at 15 uM after 24 hrs by flow cytometry; assay type: functional; summary of the method: as §1
# [28] = test system: HeLa; test: Induction of lysosomal membrane permeabilization in human HeLa cells assessed as acridine orange red fluorescence at 3 uM after 24 hrs by flow cytometry; assay type: functional; summary of the method: as §1
# [29] = test system: HeLa; test: Induction of lysosomal membrane permeabilization in human HeLa cells assessed as acridine orange red fluorescence at 1 uM after 24 hrs by flow cytometry; assay type: functional; summary of the method: as §1
# [30] = in the assay text read “late apoptotic cells” for “damaged cells”
# DNA topoisomerase 2-alpha (Homo sapiens), sequence (P11388 whole entry): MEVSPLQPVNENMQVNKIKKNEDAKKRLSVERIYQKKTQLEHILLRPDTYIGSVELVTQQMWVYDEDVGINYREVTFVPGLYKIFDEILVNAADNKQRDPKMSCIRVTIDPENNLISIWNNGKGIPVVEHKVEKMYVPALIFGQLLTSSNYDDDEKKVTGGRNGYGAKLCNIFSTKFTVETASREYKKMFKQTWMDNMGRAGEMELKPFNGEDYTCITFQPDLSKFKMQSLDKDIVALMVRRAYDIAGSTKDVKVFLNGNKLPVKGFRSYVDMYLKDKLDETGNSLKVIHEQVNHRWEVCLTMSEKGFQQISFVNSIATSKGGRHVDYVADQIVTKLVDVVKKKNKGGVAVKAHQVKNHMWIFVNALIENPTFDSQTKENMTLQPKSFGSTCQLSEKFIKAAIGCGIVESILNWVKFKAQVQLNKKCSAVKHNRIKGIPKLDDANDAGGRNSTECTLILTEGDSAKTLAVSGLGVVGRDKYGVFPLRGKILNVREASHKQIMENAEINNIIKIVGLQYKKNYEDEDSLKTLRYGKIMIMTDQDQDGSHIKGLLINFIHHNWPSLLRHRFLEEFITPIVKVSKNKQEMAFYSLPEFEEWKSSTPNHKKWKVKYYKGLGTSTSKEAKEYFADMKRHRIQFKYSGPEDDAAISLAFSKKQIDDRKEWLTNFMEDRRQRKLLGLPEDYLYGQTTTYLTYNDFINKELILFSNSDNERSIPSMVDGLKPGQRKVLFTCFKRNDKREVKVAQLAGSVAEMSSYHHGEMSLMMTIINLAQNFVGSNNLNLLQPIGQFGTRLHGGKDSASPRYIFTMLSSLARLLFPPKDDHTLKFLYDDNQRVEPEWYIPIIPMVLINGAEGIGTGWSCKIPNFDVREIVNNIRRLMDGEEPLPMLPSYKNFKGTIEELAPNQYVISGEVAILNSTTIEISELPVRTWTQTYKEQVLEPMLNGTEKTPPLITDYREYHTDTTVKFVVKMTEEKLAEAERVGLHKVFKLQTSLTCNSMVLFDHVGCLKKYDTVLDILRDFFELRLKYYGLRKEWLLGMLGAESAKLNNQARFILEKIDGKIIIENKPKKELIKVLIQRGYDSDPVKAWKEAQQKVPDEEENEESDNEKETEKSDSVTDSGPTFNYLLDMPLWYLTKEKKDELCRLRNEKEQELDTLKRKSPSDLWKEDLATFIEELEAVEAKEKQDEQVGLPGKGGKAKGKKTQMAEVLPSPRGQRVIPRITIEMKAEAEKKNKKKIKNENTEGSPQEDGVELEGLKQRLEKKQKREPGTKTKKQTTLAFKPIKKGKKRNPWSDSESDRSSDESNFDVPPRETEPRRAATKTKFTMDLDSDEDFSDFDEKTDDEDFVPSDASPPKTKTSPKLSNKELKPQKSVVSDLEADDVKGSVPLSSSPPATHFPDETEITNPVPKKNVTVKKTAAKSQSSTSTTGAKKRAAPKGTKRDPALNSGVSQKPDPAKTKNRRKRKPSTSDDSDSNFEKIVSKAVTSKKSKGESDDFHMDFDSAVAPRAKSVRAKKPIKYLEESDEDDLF
Activity [3],Activity [10],Activity [15],SMILES,IC50 [2] [µM],IC50 [6] [µM],IC50 [7] [µM],Activity [11],IC50 [13] [µM],IC50 [16] [µM],Activity [18] [%],"Activity [14, 30] [%]",Activity [20] [%],other results
inactive,inactive,Active,CCCCCCCCNc1ccc2c3c(cccc13)C(=O)N(CCCN1CCN(C)CC1)C2=O,8.1,5.7,22.2,Active,18.4,–,–,–,–,Activity [1]: 91.86%; Activity [4]: 83.18%; Activity [5]: 89.48%; IC50 [8]: 5.72 µM; Activity [9]: 3.28%; Activity [12]: 96.7%; Activity [14]: 96.66%
inactive,inactive,Active,CCCCCCCCN1C(=O)c2cccc3c(NCCN4CCN(C)CC4)ccc(c23)C1=O,7.9,12,17.4,Active,17.9,8.35,93.04,53.82,–,Activity [17]: 88.55%; Activity [19]: 89.89%
inactive,inactive,Active,CCCCCCCCCCCCN1C(=O)c2cccc3c(NCCN4CCN(C)CC4)ccc(c23)C1=O,5.45,7.05,9.28,Active,12.7,2.79,95.81,12.75,86.98,Activity [21]: 92.83%; Activity [22]: 97.39%
inactive,inactive,Active,CCCCCCCCCCCCN1C(=O)c2cccc3c(NCCNCCN(C)C)ccc(c23)C1=O,16.8,6.63,11.8,Active,18.6,4.52,–,20.72,79.21,Activity [23]: 93.5%; Activity [24]: 94.85%; Activity [25]: 88.49%
inactive,inactive,Active,CCCCCCCCN1C(=O)c2cccc3c(NCCNCCN(C)C)ccc(c23)C1=O,4.5,5.13,9.28,Active,9.27,3.76,90.98,9.82,90.07,Activity [26]: inactive; Activity [21]: 85.74%; Activity [22]: 92.29%
inactive,inactive,Active,CCCCCCCCNc1ccc2c3c(cccc13)C(=O)N(CCCNCCN(C)C)C2=O,4.06,2.67,14.8,Active,9.16,2.41,84.5,–,74.25,Activity [9]: 25.7%; Activity [21]: 32.89%; Activity [22]: 83.13%
inactive,inactive,Active,CCCCCCCCCCCCNc1ccc2c3c(cccc13)C(=O)N(CCCNCCN(C)C)C2=O,4.71,4.04,15.5,Active,9.43,2.56,82.37,98.89,–,Activity [9]: 1.05%; Activity [21]: 44.64%; Activity [22]: 85.49%; Activity [12]: 98.89%
inactive,inactive,Active,CCCCCCCCCCCCNc1ccc2c3c(cccc13)C(=O)N(CCCN1CCN(C)CC1)C2=O,2.89,2.98,8.43,Active,7.43,2.48,–,14.96,84.84,Activity [5]: 59.82%; Activity [28]: 95.2%; Activity [29]: 96.01%

# More lines, now with the values behind:
SMILES,Activity [3],Activity [10],Activity [15],IC50 [2] [µM],IC50 [6] [µM],IC50 [7] [µM],Activity [11],IC50 [13] [µM],IC50 [16] [µM],Activity [18] [%],"Activity [14, 30] [%]",Activity [20] [%],other results
CCCCCCCCNc1ccc2c3c(cccc13)C(=O)N(CCCN(C)C)C2=O,–,–,–,8.52,5.53,17.6,–,5.87,5.15,–,–,–,–
CCCCCCCCCCCCN1C(=O)c2cccc3c(NCCCCCCCC)ccc(c23)C1=O,–,–,–,46.4,> 50,> 50,–,> 50,> 50,–,–,–,–
CNc1ccc2c3c(cccc13)C(=O)N(CCCN(C)C)C2=O,–,–,–,23.4,21.6,> 50,–,31.5,9.66,–,–,–,–
COc1cccc2c1C(=O)c1c(O)c3c(c(O)c1C2=O)C[C@@](O)(C(=O)CO)C[C@@H]3O[C@H]1C[C@H](N)[C@H](O)[C@H](C)O1,Active,–,Active,–,–,–,–,–,–,–,–,–,–
CN(C)CCN1C(=O)c2cccc3cc(N)cc(c23)C1=O [AMONAFIDE],–,–,Active,10.7,–,> 50,–,20.3,–,–,–,–,Kb [26]: 14300 M⁻¹; Activity [27]: 77.27%; Activity [5]: 112%; Activity [19]: 10%
CCCCCCCCCCCCN1C(=O)c2cccc3c(NCCN(C)C)ccc(c23)C1=O,–,–,–,9.13,5.32,9.03,–,12.8,3.57,–,–,–,–
